Our source for the IC50, inhibition and Activity values is ChEMBL document CHEMBL1268838, “The synthesis and biologic evaluation of anti-platelet and cytotoxic β-nitrostyrenes” (Bioorg Med Chem, 2010).

Data set [1] deals with HBL-100. In words: Cytotoxicity against human HBL100 cells after 72 hrs by MTT assay. The data set is classed as functional, cell-based. Particulars: HBL-100, 72 h. The essentials:
(§1)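 MDA-MB-231 breast cancer or HBL-100 non-malignant breast epithelial cells: freshly trypsinized cells seeded at 8000 per well, with compound added from DMSO-diluted stock. After 72 h, attached cells were given MTT (0.5 mg/mL, 1 h) and solubilized in DMSO.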

A short description of data set [2]: Antiaggregatory activity in human platelets assessed as inhibition of collagen-induced platelet aggregation preincubated for 3 mins before collagen challenge by turbidimetry analysis. The data set is classed as functional, cell-based. The essentials: (§2)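 Washed platelets from ACD-anticoagulated blood of drug-free healthy volunteers, resuspended at 3 × 10⁸/ml in Tyrode's solution with Ca²⁺ 2 mM, glucose 11.1 mM and BSA 3.5 mg/ml. Platelets were stirred at 1200 rpm and 37 °C for 3 min with DMSO (0.5%, vehicle) or compound, then the inducer was added. Aggregation was read by light-transmission aggregometry. IC50 is the mean of two independent experiments (TPA lines n = 3).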

Data set [3] concerns HBL-100. In words: Cytotoxicity against human HBL100 cells at 20 uM after 72 hrs by MTT assay. The data set is classed as functional. As to conditions: HBL-100, 72 h. A general note: Tetrazolium dyes change colour on reduction, which living cells bring about.
In data set [4] the test system is MDA-MB-231. The data set is described as follows: Cytotoxicity against human MDA-MB-231 cells at 20 uM after 72 hrs by MTT assay. The data set is classed as functional. As to conditions: MDA-MB-231, 72 h.
Data set [5] in a line: Antiaggregatory activity in human platelets assessed as inhibition of thrombin-induced platelet aggregation preincubated for 3 mins before thrombin challenge by turbidimetry analysis. The data set is classed as functional, cell-based. The method in brief: as §2
The test system of data set [6] is MDA-MB-231. The data set is described as follows: Cytotoxicity against human MDA-MB-231 cells after 72 hrs by MTT assay. As to conditions: MDA-MB-231, 72 h. The data set is classed as functional, cell-based. The method in brief: as §1
The nature of data set [7]: Antiaggregatory activity in human platelets assessed as inhibition of A23187-induced platelet aggregation preincubated for 3 mins before A23187 challenge by turbidimetry analysis. The data set is classed as functional, cell-based. The method in brief:
as §2

A short description of data set [8]: Antiaggregatory activity in human platelets assessed as inhibition of TPA-induced platelet aggregation preincubated for 3 mins before TPA challenge by turbidimetry analysis. The data set is classed as functional, cell-based. The method in brief:
as §2

In data set [9] the test system is Integrin alpha-IIb/beta-3 (Homo sapiens). The data set is described as follows: Inhibition of glycoprotein 2b/3a activation in human platelets assessed as inhibition of thrombin-induced PAC-1 binding preincubated for 3 mins before thrombin challenge after 15 mins by flow cytometry. As to conditions: 0.25 h.

Molecules are shown by their SMILES.

Take `COc1cc(/C=C/[N+](=O)[O-])ccc1OC(=O)c1cc(Cl)cc(Cl)c1`: the IC50 (usually the point on the concentration scale where inhibition reaches its midpoint) in the data set on HBL-100 [1] was greater than 20 µM; in data set [2] it was 1400 nM; in data set [5], 1900 nM; in the data set on MDA-MB-231 [6] it was greater than 20 µM. Moreover, the inhibition (usually the change of the read-out against control, counted positive when it falls) at 20 µM came to 15.6% in the data set with HBL-100 [3] and 20% in the data set on MDA-MB-231 [4].

For the compound `COc1cc(/C=C/[N+](=O)[O-])ccc1OC(=O)c1ccc(F)c(F)c1F`, the IC50 was greater than 20 µM in the data set with HBL-100 [1], 2700 nM in data set [2], 23000 nM in data set [5] and greater than 20 µM in the data set with MDA-MB-231 [6]. The inhibition at 20 µM turned out to be 1.1% with HBL-100 [3] and 3.7% in the data set with MDA-MB-231 [4].

With `COc1cc(/C=C/[N+](=O)[O-])ccc1OC(=O)c1ccccc1F`, the IC50 is greater than 20 µM with HBL-100 [1], 1600 nM in [2], 4700 nM in data set [5] and greater than 20 µM in the data set with MDA-MB-231 [6]. Moreover, the inhibition at 20 µM with HBL-100 [3] was 4.9%; with MDA-MB-231 [4], 26.5%.

For `COc1cc(/C=C/[N+](=O)[O-])ccc1OC(=O)c1ccccc1Br`, the IC50 in the data set with HBL-100 [1] is greater than 20 µM; in data set [2], 2000 nM; in [5] it was 5400 nM; with MDA-MB-231 [6], greater than 20 µM. Also, the inhibition at 20 µM in the data set on HBL-100 [3] is 10%; in the data set with MDA-MB-231 [4] it was 8.3%.

As for `COc1cc(/C=C/[N+](=O)[O-])ccc1OC(=O)c1cccc(C(F)(F)F)c1`, the concentration for half-maximal inhibition (IC50) in the data set with HBL-100 [1] was greater than 20 µM; in [2] it was 1700 nM; in [5], 3300 nM; with MDA-MB-231 [6], greater than 20 µM. In addition, the inhibition at 20 µM with HBL-100 [3] is 12.5%; in the data set with MDA-MB-231 [4], 34.9%.

Turning to `COc1cc(/C=C/[N+](=O)[O-])ccc1OC(=O)c1ccc(C)cc1`, the half-inhibitory concentration (IC50) in the data set on HBL-100 [1] was greater than 20 µM; in data set [2], 2000 nM; in data set [5], 2700 nM; in the data set on MDA-MB-231 [6], greater than 20 µM. Also, the inhibition at 20 µM amounted to 8% in the data set on HBL-100 [3] and 7.9% with MDA-MB-231 [4].

On to `COc1cc(/C=C/[N+](=O)[O-])ccc1OC(=O)c1ccc(C(C)(C)C)cc1`, for which the IC50 was greater than 20 µM in the data set on HBL-100 [1]; 600 nM in data set [2]; 1100 nM in data set [7]; 600 nM in [5]; 3.5 µM in data set [8]; greater than 20 µM with MDA-MB-231 [6]. In addition, the inhibition at 20 µM in the data set on HBL-100 [3] was -2.1%; in the data set with MDA-MB-231 [4], 2.5%. For the same compound, the Activity result in data set [9] is listed as “Dose-dependent effect”.

On to `COc1cc(/C=C/[N+](=O)[O-])ccc1OC(=O)c1cccc(F)c1F`, for which the IC50 was greater than 20 µM in the data set on HBL-100 [1], 1600 nM in data set [2], 3300 nM in data set [5] and greater than 20 µM in the data set on MDA-MB-231 [6]. In addition, the inhibition at 20 µM in the data set on HBL-100 [3] came to 4.1%; with MDA-MB-231 [4] it was 25.5%.

Take `COc1cc(/C=C/[N+](=O)[O-])ccc1OC(=O)c1ccc(F)cc1F`: the IC50 in the data set on HBL-100 [1] was greater than 20 µM; in [2], 2000 nM; in data set [5], 3000 nM; in the data set on MDA-MB-231 [6], greater than 20 µM. Further, the inhibition at 20 µM in the data set with HBL-100 [3] is 16%; in the data set on MDA-MB-231 [4] it was 18.5%.

For the compound `COc1cc(/C=C/[N+](=O)[O-])ccc1OC(=O)c1cccc(Cl)c1Cl`, the IC50 with HBL-100 [1] is greater than 20 µM; in [2], 600 nM; in [7], 3300 nM; in data set [5], 700 nM; in data set [8], 5.3 µM; with MDA-MB-231 [6], greater than 20 µM. The results for the inhibition at 20 µM in the data set with HBL-100 [3] and in the data set on MDA-MB-231 [4] were 11.5% and -4.9%, respectively. Moreover, in data set [9], the Activity result is listed as “Dose-dependent effect”.

Consider `COc1cc(/C=C/[N+](=O)[O-])ccc1OC(=O)c1ccc(Cl)c(Cl)c1`, for which the IC50 with HBL-100 [1] was greater than 20 µM; in [2], 1800 nM; in [5], 1000 nM; in the data set on MDA-MB-231 [6], greater than 20 µM. The inhibition at 20 µM with HBL-100 [3] came to 15.2%; with MDA-MB-231 [4], 9.4%.
